Consider three compounds from publication PMC6893110 (Molecular imaging and biology, 2020).

For one series, the system named is LNCaP tumors. The experiment in a line: PET imaging blocking study in LNCaP tumor-bearing mice. The series is classed as in vivo, athymic nude mice. The note with it: 100-fold excess of cold IPAG co-injected with [^124I]IPAG. The method, boiled down:
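LNCaP cells (5×10^6 in 1:1 Matrigel/medium) were grown s.c. on the hind limb of athymic nude mice for 3–5 weeks. Mice got 0.1% KI i.p. 1 h before i.v. tracer (200 μCi in 150 μL 0.5% ethanol/saline) co-injected with 100-fold excess unlabeled IPAG. Under 2% isoflurane, mice were imaged by microPET at 4, 24 and 72 h. %ID/g came from regions of interest drawn on the PET images.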

Series [1] can be described thus: Solubility of IPAG in assay media. The format is physicochemical. Particulars: in both cell media and PBS.
The test system of the next series is MCF-7 tumor xenografts. Kind of series: In vivo tracer dilution. Particulars: for reduction of [^124I]IPAG tumor uptake: 100-fold excess of IPAG. On the set-up: species or system athymic nude mice. The method, boiled down:
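MCF7-xenografted athymic nude mice (estradiol-supplemented, 100–300 mm³ tumors) got KI i.p. 1 h before i.v. co-injection. […] Mice were euthanised at 24, 48 or 72 h and organs weighed and gamma-counted. %ID/g was decay- and background-corrected.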

For series [2], the target named is S1R (Homo sapiens, UniProt Q99720). The format is binding.
Series [3] concerns the target S1R. Particulars: read-out: Kd for S1R; binding to S1R; no reference given; cited from earlier work.
Another series has as its system MCF7 tumor xenografts. Kind of series: PET imaging of [^124I]IPAG in MCF7 tumor-bearing mice. The series is classed as in vivo, athymic nude mice. The method in brief:
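Female athymic nude mice (n=5) carried estradiol-supported s.c. MCF7 xenografts on the right forelimb (100–300 mm³). They got 0.1% KI i.p. 1 h before i.v. tracer (200 μCi, 7.4 MBq, in 150 μL 0.5% ethanol/saline). Mice were anaesthetised with 2% isoflurane in air for 15 min and scanned by microPET at serial times up to 144 h post-injection. Images were read visually and tumor maximum pixel values recorded.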

The test system of a further series is MCF7 tumors. The experiment in a line: Ex vivo biodistribution of [^124I]IPAG in MCF7 tumor-bearing mice. On the set-up: species or system athymic nude mice. The note with it: n = 5. The method, boiled down:
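Female athymic nude mice (6–8 wk) got s.c. 17β-estradiol pellets (0.75 mg) 72 h before s.c. forelimb implant of 1×10^7 MCF7 cells in 1:1 Matrigel/medium. Tumors were 100–300 mm³. Mice got 0.1% KI i.p. 1 h before i.v. tracer (20–30 μCi in 5% ethanol/0.9% saline) and were euthanised by CO₂ at 4, 24, 48 or 72 h. Organs were weighed and gamma-counted, with background and decay correction. Injected dose was taken from syringe activity before and after injection. Results are %ID/g, mean and SD.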

Chain of S1R (Homo sapiens, UniProt Q99720) (Q99720 whole entry): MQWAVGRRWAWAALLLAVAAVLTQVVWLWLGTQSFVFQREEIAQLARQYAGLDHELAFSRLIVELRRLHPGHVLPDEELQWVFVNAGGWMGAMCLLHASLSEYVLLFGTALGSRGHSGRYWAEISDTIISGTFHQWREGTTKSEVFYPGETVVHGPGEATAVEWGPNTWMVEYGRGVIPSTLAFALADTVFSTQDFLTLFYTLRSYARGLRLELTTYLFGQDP

For `N=C(Nc1ccc(I)cc1)NC1C2CC3CC(C2)CC1C3` (stereo not shown) [IPAG, 1-(4-iodophenyl)-3-(2-adamantyl)guanidine], the “calculated %ID/g values (PET ROI) versus [^124I]IPAG alone” value in the series with LNCaP tumors is recorded as “significantly lower”. Besides, the solubility entry in series [1] is listed as “poor solubility”. Further, the “reduction of [^124I]IPAG tumor uptake” value in the series on MCF-7 tumor xenografts (24 h) is on record as 81.14%; with MCF-7 tumor xenografts (48 h), 88.74%. On S1R [2], this compound yielded an IC50 of 4.7 to 14.1 nM. At S1R [2] (competition against radioiodinated IPAG, sigma-1), the “inhibitory constants in vitro” value is on record as “nanomolar”. The Kd at S1R [3] was 9 nM. In addition, the “clearance time from background organs” value with MCF7 tumor xenografts (PET imaging, mice) is “around 24 h”.
Consider `N=C(Nc1ccc([124I])cc1)NC1C2CC3CC(C2)CC1C3` (stereo not shown) [[^124I]IPAG, I-124 labeled 1-(4-iodophenyl)-3-(2-adamantyl)guanidine], for which the “uptake at extended time post injection (PET imaging)” value with MCF7 tumor xenografts (144 h post injection) is on record as ~ 0.17 % ID/g. The “%ID/g uptake in MCF7 tumors” value in the series with MCF7 tumors (4 h post i.v. injection) was 1.53 ± 0.27 %ID/g; in the series on MCF7 tumors (24 h post i.v. injection) it was 1.09 ± 0.24 %ID/g; with MCF7 tumors (48 h post i.v. injection) it was 0.94 ± 0.23 %ID/g.
On to `O=C(CCCN1CCC(O)(c2ccc(Cl)cc2)CC1)c1ccc(F)cc1` [haloperidol], for which the “inhibition of [^124I]IPAG uptake in tumor” value in the series on MCF-7 tumor xenografts (3.5-fold excess of haloperidol i.v. with tracer, 72 h p.i.) is on record as “about 3 fold”.

By IC50 is commonly meant the point on the concentration scale where inhibition reaches its midpoint. Low values mean inhibition by little substance, high ones a need for much substance. Broadly, the Kd is the constant that tells how readily two partners part at equilibrium.
